The text below walks through data of ChEMBL document CHEMBL4152391, “Bile Acid Oligomers and Their Combination with Antibiotics To Combat Bacterial Infections” (J Med Chem, 2018).

Converted amounts (≈) assume the structure as drawn. The source made the active and inactive calls. The calls are words filed in the database; no cut-off is given here.

Data set [1] has as its system Staphylococcus aureus. Briefly: Potentiation of ciprofloxacin-induced antibacterial activity against Staphylococcus aureus ATCC 29213 assessed as FICI index at 2 ug/ml after 18 hrs by checkerboard microdilution method relative to control. Type of data set: functional. In a few lines:
(§1)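 Checkerboard microdilution: 5x10^5 cfu/mL bacteria exposed to twofold serial dilutions of compound and antibiotic, alone and combined (0.03–32 µg/mL), 18 h at 37 °C. ΣFIC: ≤0.5 synergy; >0.5–1 additive; >1–4 indifferent; >4 antagonism.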

Data set [2] has as its system Staphylococcus aureus. Briefly: Antibacterial activity against Staphylococcus aureus ATCC 29213 assessed as shriveling at 0.5 times MIC after 18 hrs by scanning electron microscopic method. It is filed as functional, organism-based. The method, boiled down: (§2)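 Bacterial suspension (5x10^5 cfu/mL) exposed to compound at 0.5x and 1x MIC for 18 h at 37 °C alongside untreated control; centrifuged 10,000 rpm 10 min, pellets washed twice in normal saline, then processed for scanning electron microscopy.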

The test system of data set [3] is Staphylococcus aureus. Description: Antibacterial activity against methicillin/ciprofloxacin/chloramphenicol-resistant Staphylococcus aureus ATCC 1704 clinical isolate after 18 hrs by broth microdilution method. To be noted: ATCC 1704, 18 h. Type of data set: functional, organism-based. The method, boiled down: (§3)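 Broth microdilution per CLSI for water-insoluble agents: twofold serial dilutions made in DMSO at 100x final, diluted in Mueller Hinton broth to 1% final DMSO; 5x10^5 cfu/mL bacteria exposed 18 h at 37 °C with positive, growth and sterility controls. MIC = lowest concentration giving complete growth inhibition (turbidity and XTT reduction); IC50 from OD600 dose-response inflection point.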

The test system of data set [4] is Staphylococcus aureus. Briefly: Antibacterial activity against Staphylococcus aureus ATCC 29213 at 30 ug after 18 hrs by agar disk-diffusion method. The settings on record: ATCC 29213, 18 h, read-out: DIZ. It is filed as functional. In a few lines:
(§4)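 Agar disk diffusion per CLSI: compound loaded on sterile 6 mm paper disks, dried, placed on Mueller Hinton agar lawned with bacteria at McFarland 0.5; cefotaxime positive and DMSO solvent controls; 37 °C for 18 h; zone of inhibition diameter measured to nearest whole mm.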

Data set [5] deals with Staphylococcus aureus. Description: Potentiation of ciprofloxacin-induced antibacterial activity against Staphylococcus aureus ATCC 29213 assessed as decrease in […] at 2 ug/ml after 18 hrs by checkerboard microdilution method relative to control. Type of data set: functional. In a few lines: as §1
The subject of data set [6] is Staphylococcus aureus. Briefly: Potentiation of vancomycin-induced antibacterial activity against Staphylococcus aureus ATCC 29213 assessed as FICI index at 2 ug/ml after 18 hrs by checkerboard microdilution method relative to control. Type of data set: functional. The method, boiled down:
as §1

For data set [7], the system named is Candida albicans. Description: Antifungal activity against Candida albicans ATCC 90028 at 30 ug after 24 hrs by agar disk-diffusion method. It is filed as functional. To be noted: ATCC 90028, 24 h, read-out: DIZ. In a few lines:
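Candida disk diffusion on MHA with 2% glucose and 0.5 µg/mL methylene blue, following CLSI antifungal guidance; paper disks loaded with compound; incubated 37 °C for 24 h; zone of inhibition diameter read.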

The test system of data set [8] is Staphylococcus aureus. Briefly: Antibacterial activity against methicillin/ciprofloxacin-resistant Staphylococcus aureus ATCC 2673 clinical isolate after 18 hrs by broth microdilution method. It is filed as functional, organism-based. The settings on record: ATCC 2673, 18 h. The method, boiled down:
as §3

Data set [9] deals with Escherichia coli. Briefly: Antibacterial activity against Escherichia coli ATCC 25922 at 5 to 100 ug after 18 hrs by agar disk-diffusion method. It is filed as functional, organism-based. The method, boiled down: as §4
For data set [10], the system named is Staphylococcus aureus. Briefly: Antibiofilm activity against Staphylococcus aureus ATCC 29213 after 18 hrs by XTT-menadione assay. Type of data set: functional. The method, boiled down:
(§5)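 Biofilms grown 24 h at 37 °C from suspension at OD600 0.1 in tryptic soy broth with 1% glucose, washed twice with saline, exposed 18 h at 37 °C to twofold serial dilutions; growth and sterility controls. Read by XTT (0.5 mg/mL)–menadione (10 µM) in MHB, 1 h dark at 37 °C, absorbance 450 nm; MBIC50 and MBIC100 = 50% and 100% inhibition.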

The test system of data set [11] is Staphylococcus aureus. Description: Antibacterial activity against Staphylococcus aureus ATCC 29213 assessed as bleb formation at 0.5 times MIC after 18 hrs by scanning electron microscopic method. Type of data set: functional, organism-based. In a few lines:
as §2

For data set [12], the system named is Staphylococcus aureus. Briefly: Antibacterial activity against Staphylococcus aureus ATCC 29213 after 18 hrs by broth microdilution method. It is filed as functional, organism-based. To be noted: ATCC 29213, 18 h. In a few lines: as §3
Data set [13] has as its system Pseudomonas aeruginosa. Description: Antibacterial activity against Pseudomonas aeruginosa at 5 to 100 ug after 18 hrs by agar disk-diffusion method. Type of data set: functional, organism-based. The method, boiled down: as §4
The test system of data set [14] is Staphylococcus aureus. Briefly: Potentiation of amikacin-induced antibacterial activity against Staphylococcus aureus ATCC 29213 assessed as FICI index at 2 ug/ml after 18 hrs by checkerboard microdilution method relative to control. It is filed as functional. The method, boiled down:
as §1

In data set [15] the test system is Staphylococcus aureus. Briefly: Potentiation of amikacin-induced antibacterial activity against Staphylococcus aureus ATCC 29213 assessed as decrease in […] at 2 ug/ml after 18 hrs by checkerboard microdilution method relative to control. It is filed as functional. The method, boiled down:
as §1

Data set [16] relates to Staphylococcus aureus. Description: Antibacterial activity against methicillin/ciprofloxacin-resistant Staphylococcus aureus ATCC 2673 clinical isolate at 5 to 100 ug after 18 hrs by agar disk-diffusion method. Type of data set: functional. In a few lines:
(§6)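 CLSI agar disk diffusion: 5 to 100 µg compound loaded on 6 mm sterile paper disks, dried, placed on Mueller Hinton agar lawned with McFarland 0.5 bacterial suspension; cefotaxime positive and DMSO solvent controls run alongside; 18 h at 37 °C, inhibition zone diameter read to nearest whole mm.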

The test system of data set [17] is Staphylococcus aureus. Description: Antibacterial activity against Staphylococcus aureus ATCC 29213 assessed as disruption of cell membrane at 0.5 times MIC after 18 hrs by scanning electron microscopic method. It is filed as functional, organism-based. The method, boiled down:
as §2

Data set [18] has as its system Staphylococcus aureus. Briefly: Potentiation of vancomycin-induced antibacterial activity against Staphylococcus aureus ATCC 29213 assessed as decrease in […] at 2 ug/ml after 18 hrs by checkerboard microdilution method relative to control. It is filed as functional. The method, boiled down:
as §1

Data set [19] relates to Staphylococcus aureus. Description: Potentiation of cefotaxime-induced antibacterial activity against Staphylococcus aureus ATCC 29213 assessed as FICI index at 2 ug/ml after 18 hrs by checkerboard microdilution method relative to control. It is filed as functional. The method, boiled down:
as §1

The subject of data set [20] is Staphylococcus aureus. Briefly: Antibacterial activity against methicillin/ciprofloxacin/chloramphenicol-resistant Staphylococcus aureus ATCC 1704 clinical isolate at 5 to 100 ug after 18 hrs by agar disk-diffusion method. It is filed as functional. In a few lines: as §6
The test system of data set [21] is HEK293. Description: Cytotoxicity against HEK293 cells assessed as decrease in cell viability at 1 to 200 uM after 24 hrs by Alamar Blue assay. To be noted: human, hek293, 24 h. It is filed as cell-based. In a few lines:
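HEK293 cells in DMEM HG, 10% FBS, 1% pen-strep, 37 °C 5% CO2, passage under 30, used at 80% confluency; seeded 1×10^4/well, after 24 h washed and treated 24 h with 1–200 µM in complete medium; alamar blue (0.15 mg/mL) added for 4 h, absorbance 570 and 600 nm; viability relative to untreated cells as 100%.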

Data set [22] concerns Staphylococcus aureus. Briefly: Potentiation of cefotaxime-induced antibacterial activity against Staphylococcus aureus ATCC 29213 assessed as decrease in cefotaxime MIC at 2 ug/ml after 18 hrs by checkerboard microdilution method relative to control. It is filed as functional. In a few lines:
as §1

The test system of data set [23] is Staphylococcus aureus. Briefly: Antibiofilm activity against Staphylococcus aureus ATCC 29213 at 128 ug/ml after 18 hrs by XTT-menadione assay relative to control. It is filed as functional. In a few lines:
as §5

Take `C[C@H](CCC(=O)NCCNCCNC(=O)CC[C@@H](C)[C@H]1CC[C@H]2[C@@H]3[C@H](O)C[C@@H]4C[C@H](O)CC[C@]4(C)[C@H]3C[C@H](O)[C@]12C)[C@H]1CC[C@H]2[C@@H]3[C@H](O)C[C@@H]4C[C@H](O)CC[C@]4(C)[C@H]3C[C@H](O)[C@]12C`: the “fractional inhibitory concentration index (FICI)” value in data set [1] amounted to 0.56; in [6], 1; in data set [14], 0.51; in data set [19], 0.53. For the same molecule, the outcome in data set [2], in [11] and in data set [17] was Active. The IC50 in data set [3] was determined as 4.36 µg/mL (≈ 4.93 µM); in data set [8], 2.18 µg/mL (≈ 2.47 µM); in data set [12], 2.87 µg/mL (≈ 3.25 µM). Also, the MIC in data set [3] came to 8 µg/mL (≈ 9.05 µM); in [8], 4 µg/mL (≈ 4.52 µM); in [12] it was 4 µg/mL (≈ 4.52 µM). For the same molecule, the figures for the zone of inhibition at 30 µg/disc in data set [4] and in data set [7] were 14 mm and 10 mm, respectively. Further, the “fold change (FC)” value was 17 in data set [5], 67 in data set [15], 2 in data set [18] and 33 in data set [22]. For the same molecule, the result in [9] and in [13] was inactive. The molecule also showed an MBIC100 in [10] of 32 µg/mL. Besides, the “diameter of the inhibition zone (DIZ)” value in [16] and in [20] was 13 mm each time. Moreover, the Activity result in data set [21] is on record as “Non-Toxic”.

Regarding `NCC[C@H](O)C(=O)N[C@@H]1C[C@H](N)[C@@H](O[C@H]2O[C@H](CN)[C@@H](O)[C@H](O)[C@H]2O)[C@H](O)[C@H]1O[C@H]1O[C@H](CO)[C@@H](O)[C@H](N)[C@H]1O` [AMIKACIN], in [23], the Activity is <50%.

Turning to `O=C(O)c1cn(C2CC2)c2cc(N3CCNCC3)c(F)cc2c1=O` [CIPROFLOXACIN], the Activity in data set [23] is <50%.
